In brackets after ≈: the same amount, converted by molar mass.
Experiments:
Format in all cases: functional
Absidia [1] = test: Antifungal activity against Absidia spp after 24 hrs
Summary of the method: (§1)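 Broth microdilution per CLSI M38-A, with plates incubated at 35°C and read at 24 and 48 h. Final well concentrations were 0.03 to 16 µg/ml for four agents and 0.250 to 256 µg/ml for the echinocandin. The MIC was the lowest concentration giving complete growth inhibition (MIC-0). For the echinocandin, the MEC was also read as the lowest concentration showing abnormal growth. QC strains were A. flavus ATCC 204304 and A. fumigatus ATCC 204305.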

Absidia [2] = test: Antifungal activity against Absidia spp after 48 hrs; summary of the method: as §1
Cunninghamella [3] = test: Antifungal activity against Cunninghamella spp after 24 hrs; summary of the method: as §1
Cunninghamella [4] = test: Antifungal activity against Cunninghamella spp after 48 hrs; summary of the method: as §1
Mucor [5] = test: Antifungal activity against Mucor spp after 24 hrs; summary of the method: as §1
Mucor [6] = test: Antifungal activity against Mucor spp after 48 hrs; summary of the method: as §1
Rhizomucor [7] = test: Antifungal activity against Rhizomucor spp after 24 hrs; summary of the method: as §1
Rhizomucor [8] = test: Antifungal activity against Rhizomucor spp after 48 hrs; summary of the method: as §1
Rhizopus [9] = test: Antifungal activity against Rhizopus spp after 24 hrs; summary of the method: as §1
Rhizopus [10] = test: Antifungal activity against Rhizopus spp after 48 hrs; summary of the method: as §1
Syncephalastrum [11] = test: Antifungal activity against Syncephalastrum spp after 24 hrs; summary of the method: as §1
Syncephalastrum [12] = test: Antifungal activity against Syncephalastrum spp after 48 hrs; summary of the method: as §1

| SMILES | MIC50 (Absidia [1]) | MIC90 (Absidia [1]) | MIC50 (Absidia [2]) | MIC90 (Absidia [2]) | MIC50 (Cunninghamella [3]) | MIC90 (Cunninghamella [3]) | MIC50 (Cunninghamella [4]) | MIC90 (Cunninghamella [4]) | MIC50 (Mucor [5]) | MIC90 (Mucor [5]) | MIC50 (Mucor [6]) | MIC90 (Mucor [6]) | MIC50 (Rhizomucor [7]) | MIC90 (Rhizomucor [7]) | MIC50 (Rhizomucor [8]) | MIC90 (Rhizomucor [8]) | MIC50 (Rhizopus [9]) | MIC90 (Rhizopus [9]) | MIC50 (Rhizopus [10]) | MIC90 (Rhizopus [10]) | also measured |
| --- | --- | --- | --- | --- | --- | --- | --- | --- | --- | --- | --- | --- | --- | --- | --- | --- | --- | --- | --- | --- | --- |
| C[C@@H](c1ncncc1F)[C@](O)(Cn1cncn1)c1ccc(F)cc1F [VORICONAZOLE] | > 16 µg/mL | > 16 µg/mL | > 16 µg/mL | > 16 µg/mL | > 16 µg/mL | > 16 µg/mL | > 16 µg/mL | > 16 µg/mL | > 16 µg/mL | > 16 µg/mL | > 16 µg/mL | > 16 µg/mL | 16 µg/mL (≈ 45.8 µM) | 16 µg/mL (≈ 45.8 µM) | > 16 µg/mL | > 16 µg/mL | 16 µg/mL (≈ 45.8 µM) | 16 µg/mL (≈ 45.8 µM) | 16 µg/mL (≈ 45.8 µM) | > 16 µg/mL | MIC50 (Syncephalastrum [11]): 4 µg/mL (≈ 11.5 µM); MIC90 (Syncephalastrum [11]): > 16 µg/mL; MIC50 (Syncephalastrum [12]): > 16 µg/mL; MIC90 (Syncephalastrum [12]): > 16 µg/mL |
| CC[C@@H]([C@H](C)O)n1ncn(-c2ccc(N3CCN(c4ccc(OC[C@@H]5CO[C@@](Cn6cncn6)(c6ccc(F)cc6F)C5)cc4)CC3)cc2)c1=O [POSACONAZOLE] | 0.5 µg/mL (≈ 0.713 µM) | 1 µg/mL (≈ 1.43 µM) | 0.5 µg/mL (≈ 0.713 µM) | > 16 µg/mL | 0.5 µg/mL (≈ 0.713 µM) | 0.5 µg/mL (≈ 0.713 µM) | 0.5 µg/mL (≈ 0.713 µM) | 0.5 µg/mL (≈ 0.713 µM) | 0.5 µg/mL (≈ 0.713 µM) | 2 µg/mL (≈ 2.85 µM) | 0.5 µg/mL (≈ 0.713 µM) | 2 µg/mL (≈ 2.85 µM) | 0.5 µg/mL (≈ 0.713 µM) | 0.5 µg/mL (≈ 0.713 µM) | 2 µg/mL (≈ 2.85 µM) | 2 µg/mL (≈ 2.85 µM) | 0.5 µg/mL (≈ 0.713 µM) | 0.5 µg/mL (≈ 0.713 µM) | 0.5 µg/mL (≈ 0.713 µM) | 1 µg/mL (≈ 1.43 µM) | MIC50 (Syncephalastrum [11]): 0.25 µg/mL (≈ 0.357 µM); MIC90 (Syncephalastrum [11]): 0.5 µg/mL (≈ 0.713 µM); MIC50 (Syncephalastrum [12]): 0.5 µg/mL (≈ 0.713 µM); MIC90 (Syncephalastrum [12]): 0.5 µg/mL (≈ 0.713 µM) |

Continued, in another order:

| MIC50 (Absidia [1]) | MIC90 (Absidia [1]) | MIC50 (Absidia [2]) | MIC90 (Absidia [2]) | MIC50 (Cunninghamella [3]) | MIC90 (Cunninghamella [3]) | MIC50 (Cunninghamella [4]) | MIC90 (Cunninghamella [4]) | MIC50 (Mucor [5]) | MIC90 (Mucor [5]) | MIC50 (Mucor [6]) | MIC90 (Mucor [6]) | MIC50 (Rhizomucor [7]) | MIC90 (Rhizomucor [7]) | MIC50 (Rhizomucor [8]) | MIC90 (Rhizomucor [8]) | MIC50 (Rhizopus [9]) | MIC90 (Rhizopus [9]) | MIC50 (Rhizopus [10]) | MIC90 (Rhizopus [10]) | SMILES | also measured |
| --- | --- | --- | --- | --- | --- | --- | --- | --- | --- | --- | --- | --- | --- | --- | --- | --- | --- | --- | --- | --- | --- |
| 1 µg/mL (≈ 1.08 µM) | 4 µg/mL (≈ 4.33 µM) | 0.5 µg/mL (≈ 0.541 µM) | 4 µg/mL (≈ 4.33 µM) | 2 µg/mL (≈ 2.16 µM) | 4 µg/mL (≈ 4.33 µM) | 2 µg/mL (≈ 2.16 µM) | > 16 µg/mL | 1 µg/mL (≈ 1.08 µM) | 1 µg/mL (≈ 1.08 µM) | 1 µg/mL (≈ 1.08 µM) | 2 µg/mL (≈ 2.16 µM) | 1 µg/mL (≈ 1.08 µM) | 1 µg/mL (≈ 1.08 µM) | 1 µg/mL (≈ 1.08 µM) | 1 µg/mL (≈ 1.08 µM) | 1 µg/mL (≈ 1.08 µM) | 2 µg/mL (≈ 2.16 µM) | 1 µg/mL (≈ 1.08 µM) | 2 µg/mL (≈ 2.16 µM) | C[C@@H]1[C@H](O)[C@@H](C)/C=C/C=C/C=C/C=C/C=C/C=C/C=C/[C@H](O[C@@H]2O[C@H](C)[C@@H](O)[C@H](N)[C@@H]2O)C[C@@H]2O[C@](O)(C[C@@H](O)C[C@@H](O)[C@H](O)CC[C@@H](O)C[C@@H](O)CC(=O)O[C@H]1C)C[C@H](O)[C@H]2C(=O)O [AMPHOTERICIN B] | MIC50 (Syncephalastrum [11]): 0.125 µg/mL (≈ 0.135 µM); MIC90 (Syncephalastrum [11]): 1 µg/mL (≈ 1.08 µM); MIC50 (Syncephalastrum [12]): 0.125 µg/mL (≈ 0.135 µM); MIC90 (Syncephalastrum [12]): 2 µg/mL (≈ 2.16 µM) |
| 1 µg/mL (≈ 1.42 µM) | > 16 µg/mL | 1 µg/mL (≈ 1.42 µM) | > 16 µg/mL | 1 µg/mL (≈ 1.42 µM) | 4 µg/mL (≈ 5.67 µM) | 1 µg/mL (≈ 1.42 µM) | 4 µg/mL (≈ 5.67 µM) | 1 µg/mL (≈ 1.42 µM) | > 16 µg/mL | 4 µg/mL (≈ 5.67 µM) | > 16 µg/mL | 2 µg/mL (≈ 2.83 µM) | 2 µg/mL (≈ 2.83 µM) | > 16 µg/mL | > 16 µg/mL | 1 µg/mL (≈ 1.42 µM) | > 16 µg/mL | 4 µg/mL (≈ 5.67 µM) | > 16 µg/mL | CCC(C)n1ncn(-c2ccc(N3CCN(c4ccc(OCC5COC(Cn6cncn6)(c6ccc(Cl)cc6Cl)O5)cc4)CC3)cc2)c1=O (stereo unspecified) [ITRACONAZOLE] | MIC50 (Syncephalastrum [11]): 1 µg/mL (≈ 1.42 µM); MIC90 (Syncephalastrum [11]): 1 µg/mL (≈ 1.42 µM); MIC50 (Syncephalastrum [12]): 1 µg/mL (≈ 1.42 µM); MIC90 (Syncephalastrum [12]): 8 µg/mL (≈ 11.3 µM) |
| 256 µg/mL (≈ 234 µM) | > 256 µg/mL | > 256 µg/mL | > 256 µg/mL | 256 µg/mL (≈ 234 µM) | > 256 µg/mL | 256 µg/mL (≈ 234 µM) | > 256 µg/mL | 256 µg/mL (≈ 234 µM) | > 256 µg/mL | > 256 µg/mL | > 256 µg/mL | 256 µg/mL (≈ 234 µM) | 256 µg/mL (≈ 234 µM) | > 256 µg/mL | > 256 µg/mL | > 256 µg/mL | > 256 µg/mL | > 256 µg/mL | > 256 µg/mL | CC[C@H](C)C[C@H](C)CCCCCCCCC(=O)N[C@H]1C[C@@H](O)[C@@H](NCCN)NC(=O)[C@@H]2[C@@H](O)CCN2C(=O)[C@H]([C@H](O)CCN)NC(=O)[C@H]([C@H](O)[C@@H](O)c2ccc(O)cc2)NC(=O)[C@@H]2C[C@@H](O)CN2C(=O)[C@H]([C@@H](C)O)NC1=O [CASPOFUNGIN] | minimal effective concentration (Absidia [1]; read-out: MEC): 64 µg/mL; minimal effective concentration (Absidia [2]; read-out: MEC): 256 µg/mL; minimal effective concentration (Cunninghamella [3]; read-out: MEC): 128 µg/mL; minimal effective concentration (Cunninghamella [4]; read-out: MEC): 128 µg/mL; minimal effective concentration (Mucor [5]; read-out: MEC): 128 µg/mL; minimal effective concentration (Rhizomucor [7]; read-out: MEC): 32 µg/mL; minimal effective concentration (Rhizomucor [8]; read-out: MEC): 64 µg/mL; minimal effective concentration (Rhizopus [9]; read-out: MEC): 128 µg/mL; minimal effective concentration (Rhizopus [10]; read-out: MEC): 256 µg/mL; MIC50 (Syncephalastrum [11]): 256 µg/mL (≈ 234 µM); MIC90 (Syncephalastrum [11]): > 256 µg/mL; minimal effective concentration (Syncephalastrum [11]; read-out: MEC): 8 µg/mL; MIC50 (Syncephalastrum [12]): 256 µg/mL (≈ 234 µM); MIC90 (Syncephalastrum [12]): > 256 µg/mL; minimal effective concentration (Syncephalastrum [12]; read-out: MEC): > 256 µg/mL |

Source: ChEMBL document CHEMBL1142080, “In vitro activities of amphotericin B, caspofungin, itraconazole, posaconazole, and voriconazole against 45 clinical isolates of zygomycetes: comparison of CLSI M38-A, Sensititre YeastOne, and the Etest” (2007)
